NR2E3 ag-1: human photoreceptor-specific nuclear receptor agonism; actives 0.35% (n = 360,000); inhibition of corepressor binding, % at 3.98 µM; CHO-S Gal4-NCOR/VP16-NR2E3 two-hybrid, luciferase; AID 602229;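 active = inhibition above the mean of all tested compounds plus 3 SD, cut at about 70% in these data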;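 note: 0% = DMSO with NR2E3 transfected cells and 100% = cells lacking NR2E3 construct; higher means lower luciferase signal from less NR2E3 corepressor binding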
NR1D1 modulator: Rev-erb alpha (human) modulation. AID 1259318. activity, % at 10 µM. P20393. actives 0.79% (n = 370,000). Rev-erbα–FITC-DNA binding, fluorescence polarization, 90 min;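 active = activity above about 14%, limit read from the data; passing the limit was not always enough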;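 note: 0% = DMSO wells with 35 nM protein and 100% = DMSO wells with 750 nM protein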
MC4R barr agon: human MC4R agonism via beta-arrestin. P32245. U2OS MC4R beta-arrestin complementation, luminescence; percent of melanotan II response, DMSO zero. activation, % at 8.9 µM. actives 0.98% (n = 360,000). AID 540308;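 active = activation above a per-plate cutoff, the mean activation of sample wells on that plate plus 3 SD, cut at about 8% in these data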
Target sequence (P32245 whole entry, looked up): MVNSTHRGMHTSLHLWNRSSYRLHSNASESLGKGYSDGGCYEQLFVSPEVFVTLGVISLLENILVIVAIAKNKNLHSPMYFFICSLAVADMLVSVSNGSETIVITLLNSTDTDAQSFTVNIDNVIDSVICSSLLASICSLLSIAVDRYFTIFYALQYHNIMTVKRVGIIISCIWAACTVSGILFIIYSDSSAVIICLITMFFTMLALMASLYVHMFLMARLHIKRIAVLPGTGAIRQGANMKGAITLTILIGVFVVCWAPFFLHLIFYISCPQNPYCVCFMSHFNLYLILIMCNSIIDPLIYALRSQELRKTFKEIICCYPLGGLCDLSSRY
PG9 Ab binder: PG9 antibody binding by small molecule; TR-FRET gp120-PG9 antibody binding; inhibition, % at 6.7 µM; actives 0.43% (n = 360,000); in the data active = inhibition above about 8.5%
NR2E3 ag-2: activates human photoreceptor nuclear receptor NR2E3. Q9Y5X4. GST-NR2E3/biotin-RetCOR TR-FRET, 1536-well. inhibition of corepressor binding, % at 4.78 µM. actives 0.12% (n = 320,000). AID 2300;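 active = percent inhibition above the cutoff of mean plus 3 SD of all tested compounds, set per screening campaign, cut at about 20% in these data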;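 note: 0% = DMSO wells and 100% = biotin wells as full block of FRET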
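Material: NR2E3–RetCOR corepressor complex | Quantity: 1.35 nM GST-tagged NR2E3 final | Schedule: 5 h at 4 °C | Replication: Singlicate compound wells | Reagent: RetCOR corepressor, biotinylated, 7 nM | Controls: Biotin wells as high control, 0.6% DMSO wells as low control | Signal: TR-FRET, Eu(K)-anti-GST donor, streptavidin-D2 acceptor, ex 340, em 617/671 nm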
MC4R antag cAMP: blocks human MC4R cAMP signaling. MC4R-expressing cells, MTII-stimulated cAMP, LANCE TR-FRET. inhibition, % at 6.5 µM. actives 0.48% (n = 360,000). AID 540295;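 active = inhibition above its plate's cutoff, the mean of tested wells on that plate plus 3 SD, cut at about 29% in these data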;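 note: 0% = Melanotan II alone and 100% = Melanotan II plus saturating MCL0020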
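System: U2OS-MC4R stable cell line; Technique: Eu-cAMP/anti-cAMP TR-FRET, emission 671 nm; Repeats: single well per compound; Also added: Melanotan II; Dosing: one concentration, 6.5 µM nominal; Schedule: 30-min compound, 1-h challenge, 1-h detection, room temperature.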
Rev-erbA confirm: confirmation of modulators of human Rev-erb alpha DNA binding; activation, % at 25 µM; actives 61% (n = 3,000); Rev-erb alpha FITC-DNA binding, fluorescence polarization, 90 min; AID 1259319; shares compounds with NR1D1 modulator;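 active = activation at or above a set limit, or at least 3 SD above the negative control mean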;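 note: 0% = 35 nM protein with DMSO and 100% = 750 nM protein high control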
RORg counter: affects RORgamma DNA binding in a Rev-erb alpha counter-screen; shares compounds with NR1D1 modulator; purified RORgamma protein-FITC-DNA binding, fluorescence polarization; IC50, µM; actives 8% (n = 910);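 active = Compounds whose fitted half-maximal concentration for disrupting protein-DNA binding is below 10 micromolar; the record names Rev-erb in its text, so the target is in doubt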
Starred values were filed as active, the others as inactive; i = inactive; x = no result given. Rows were chosen to be rich in hits. Some 2.7% of all compounds tested hit in one or more screens of this group.

SMILES	NR2E3 ag-1	NR1D1 modulator	MC4R barr agon	PG9 Ab binder	NR2E3 ag-2	MC4R antag cAMP	Rev-erbA confirm	others
CCOc1ccc(CNC(c2ccccc2)c2ccccc2)cc1	13	5	1	-2	2	17	x
CCOC(=O)c1c(-c2ccc(-c3ccccc3)cc2)csc1NC(=O)c1cccc(N2C(=O)CCC2=O)c1	-15	43*	-1	-1	-2	0	29*
COc1ccc(-c2nc3c4ccccc4ccn3c2C=O)cc1	-22	53*	-1	-2	-2	-1	93*	RORg counter=>40
Cc1cc(C)c2c(=O)[nH]c(=O)n(Cc3ccccc3)c2n1	-22	23*	1	3	-3	0	15
CC(=O)c1c(C)n(-c2ccc(Br)cc2)c2ccc(O)cc12	-10	-8	0	-1	-1	1	x
CCOC(=O)c1cnc(SCC(=O)N2CCc3ccccc32)nc1N	-11	49*	-1	0	2	4	7
CCOC(=O)c1cc(C#N)c(Nc2ccc(C)cc2)nc1C(F)(F)F	5	5	5	-1	3	-8	x
CCOc1ccc(N(Cc2cc3ccc(C)cc3[nH]c2=O)S(=O)(=O)c2ccccc2)cc1	22	1	1	-2	3	-10	x
CS(=O)(=O)NCCNc1cc(Cl)ccc1[N+](=O)[O-]	-6	17*	-2	-1	-1	0	6
CCCNC(=O)OC[C@H]1O[C@H](CCO/N=C/C[C@@H]2C=C[C@H](OC(C)=O)[C@@H](COC(C)=O)O2)C=C[C@@H]1Oc1ccc(OC)cc1	x	x	x	x	0	x	x
CNc1nc(-c2ccc3c(c2)CCN3S(=O)(=O)c2ccccc2)c(C)s1	-25	7	-2	5	5	18	x
Cc1ccccc1NC(=O)C1C2CC/C=C\CCC21 (centres undefined)	-10	-6	0	-1	1	14	x
Cc1cc(=O)oc2cc(NC(=O)c3cccc(F)c3)ccc12	-45	50*	0	2	-2	0	60*	RORg counter=>40
COc1ccccc1C=C(C(=O)c1ccccc1)c1ccccc1	13	18*	x	-3	x	x	5
Cc1cc(C)c2c(N)c(C(=O)N/N=C/c3cccs3)sc2n1	-61	80*	8	2	4	15	54*	RORg counter=>40
O=C(CN(c1cccc([N+](=O)[O-])c1)S(=O)(=O)c1ccccc1)NCc1cccnc1	15	-6	-2	-2	6	0	x
COc1ccc(N/C=C/C(=O)c2ccc(OC)c(OC)c2)cc1	-20	-6	1	-1	-4	5	x
C[C@H]1CN([C@@H](C)CO)C(=O)CCCn2nncc2CO[C@@H]1CN(C)Cc1ccc(-c2ccccc2)cc1	3	6	1	-1	x	4	x
Cc1coc2cc3oc(=O)c(Cc4ccccc4)c(C)c3cc12	-20	32*	-1	5	4	1	43*	RORg counter=>40
CCOc1ccc2c(c1)nc(SCC(=O)c1ccc(Br)s1)n2C	-12	25*	-1	1	6	-15	14
CCOc1ccc(S(=O)(=O)N(C)c2ccc(OCC(=O)Nc3nc(-c4cc(OC)ccc4OC)cs3)cc2)cc1	14	25*	2	0	2	0	30*
O=C1c2ccccc2C(c2nnnn2Cc2ccccc2)N1CCc1c[nH]c2ccccc12 (centres undefined)	-48	20*	x	2	x	x	-5
O=c1cc(Cc2ccc([N+](=O)[O-])cc2)[nH]c(=O)[nH]1	-1	2	-1	1	x	0	x
CCOC(=O)c1c(NC(=O)CN2C(=O)NC3(CCCCCC3)C2=O)sc(C)c1-c1ccc(C)cc1	-9	25*	3	-2	1	9	17*
Oc1c(C2=NCCNC(C(F)(F)F)=C2)ccc2ccccc12	-141	18*	-1	-5	x	0	7
SMILES	NR2E3 ag-1	NR1D1 modulator	MC4R barr agon	PG9 Ab binder	NR2E3 ag-2	MC4R antag cAMP	Rev-erbA confirm	others
Cc1c(C(=O)NCCSCc2ccco2)cccc1[N+](=O)[O-]	-26	0	-2	-2	-1	16	x
CCOC(=O)COc1c(Cl)cc(C2NC(=S)NC(c3ccccc3)=C2C(C)=O)cc1OCC (centres undefined)	7	34*	2	5	3	-2	31*	RORg counter=>40
CCn1c(SCC(=O)N(C)c2ccccc2)nc2c([nH]c3ccccc32)c1=O	14	0	-1	-2	2	-23	x
COc1ccc(/C(C)=N/NC(=O)CNC(=O)c2cccnc2)cc1OC	-3	-3	-1	-2	-2	3	x
COc1cccc(CNC(=O)c2cnc(-c3ccccn3)nc2C(F)(F)F)c1	-21	-1	-1	-1	-5	-1	x
CCOC(=O)c1[nH]c(C)c(C(=O)OCC(=O)NC2CCS(=O)(=O)C2)c1C (centres undefined)	0	4	-1	1	0	9	x
COc1ccc(-n2c3c(cc(C(=O)Nc4cccc(C)n4)c2=O)C(=O)CC(C)(C)C3)cc1	-20	33*	-1	-3	-5	-1	14
COc1cc(C=Cc2nnc3c4ccccc4cnn23)cc(OC)c1OC	-6	50*	-2	-4	x	4	36*	RORg counter=>40
O=C(CSc1ncnc2sccc12)Nc1ccccc1F	-4	0	-1	0	-3	8	x
CCOC(=O)c1nn(-c2ccccc2)c(=O)cc1OCC(=O)Nc1cc(C)ccc1OC	-6	48*	0	1	-3	2	13
O=C1c2cccc3c(O)ccc(c23)C(=O)N1Cc1ccco1	-1	36*	-1	-3	x	0	37*	RORg counter=>40
Cc1ccccc1NC(=O)NCCCN1CCCC1=O	-7	9	-2	1	0	-3	x
CCN(CC)c1ccc(/C=C(\C#N)C(=O)c2ccc(Br)cc2)cc1	0	59*	-3	-3	-11	3	70*	RORg counter=>40

Bioassay records (PubChem)
